MrgX1 PAM: allosterically activates human MrgX1 receptor signaling | Q96LB2 | MrgX1-HEK293, Fluo-4 calcium flux, FDSS; active compounds read high | B-score at 10 µM | 310,000 compounds, 0.63% hits | AID 588675;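 active = plate-corrected calcium response at least 3 library SD above typical, normal starting fluorescence, not activating the receptor alone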;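 note: compound read alongside a low EC10 to EC30 dose of BAM8-22 agonist; peak minus trough fluorescence over baseline measured at the second addition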
Target sequence (Q96LB2 whole entry, looked up): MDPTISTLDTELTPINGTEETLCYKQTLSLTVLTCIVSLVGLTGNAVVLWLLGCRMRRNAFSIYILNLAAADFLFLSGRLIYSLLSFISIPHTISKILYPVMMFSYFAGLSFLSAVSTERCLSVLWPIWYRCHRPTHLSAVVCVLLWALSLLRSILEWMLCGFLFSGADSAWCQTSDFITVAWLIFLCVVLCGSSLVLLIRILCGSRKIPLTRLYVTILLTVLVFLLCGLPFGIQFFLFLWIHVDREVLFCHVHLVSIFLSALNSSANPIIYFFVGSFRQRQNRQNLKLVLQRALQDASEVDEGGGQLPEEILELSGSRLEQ
RGS4 inh: inhibitors of human RGS4; HEK293 M3R/RGS4 inducible, Fluo-4 calcium flux; active compounds read high; triggered by carbachol at its EC20; B-score at 10 µM; 310,000 compounds, 0.45% hits; AID 463165;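 active = B-score, a plate-corrected calcium signal, over three deviations above library mean, with baseline fluorescence within five deviations of library mean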;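 note: RGS4 expression induced by doxycycline in cells with stable M3 receptor; B-score is computed from the integrated fluorescence ratio over baseline after carbachol; higher B-score means a larger calcium signal and so more RGS4 inhibition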
Target sequence (P49798 whole entry, looked up): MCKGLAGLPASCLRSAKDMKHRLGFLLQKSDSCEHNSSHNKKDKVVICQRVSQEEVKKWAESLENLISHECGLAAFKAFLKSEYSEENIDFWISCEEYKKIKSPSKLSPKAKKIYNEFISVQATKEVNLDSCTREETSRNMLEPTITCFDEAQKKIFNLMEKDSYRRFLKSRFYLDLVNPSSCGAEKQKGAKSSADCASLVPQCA
MrgX1 ag: agonists of human MrgX1 receptor; 310,000 compounds, 0.44% hits; B-score at 10 µM; Q96LB2; MrgX1-HEK293 cells, Fluo-4 calcium fluorescence, agonist mode; active compounds read high; AID 588627;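 active = calcium response B-score plate-corrected fluorescence ratio at least 3 library SD, with starting fluorescence B-score inside 5 SD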
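Test system: Stable human MrgX1 HEK293 cell line | Schedule: Overnight plating before 1 h dye loading | Read-out basis: Baseline-normalised fluorescence change ratio, B-scored | Detection: Kinetic calcium dye fluorescence, Fluo-4 NW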
RGS4 act: potentiators or activators of RGS4; AID 463111; 310,000 compounds, 0.92% hits; B-score at 10 µM; HEK293 M3R/inducible RGS4, carbachol calcium flux Fluo4; active compounds read low;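 active = B-score of the integrated calcium signal more than 4 SD below the library mean, with starting fluorescence not abnormally high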;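 note: negative B-score means reduced calcium response which marks RGS4 activation or potentiation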
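test system = M3R-expressing HEK293 line, RGS4 induced by doxycycline | probe or stimulus = carbachol at ECmax as muscarinic agonist stimulus | timing = dye loading 30 min 37 °C, buffer rest 30 min RT | signal = calcium dye Fluo4 fluorescence | evaluation = B score from integrated fluorescence ratio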
MrgX1 antagonist: blocks BAM8-22 activation of human MrgX1 receptor | Q96LB2 | MRGX1-HEK293 calcium flux, Fluo-4, BAM8-22 antagonism; active compounds read low | B-score at 10 µM | 310,000 compounds, 1.3% hits;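 active = calcium-response B-score plate-corrected more than 3 library SD below zero, starting fluorescence within 5 deviations, no agonist response on first addition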;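 note: peak minus trough fluorescence over baseline after final BAM8-22 challenge near maximal dose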
MrgX1 antag conf: confirmation of human MrgX1 receptor antagonists; shares compounds with MrgX1 antagonist; MrgX1-HEK293, BAM8-22 calcium flux, Fluo-4; active compounds read low; remaining BAM8-22 calcium response % of control (active compounds read low), % at 10 µM; 2,300 compounds, 19% hits; AID 602420;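 active = remaining agonist calcium response no higher than 100% minus 3 SD of agonist-only control wells, with starting fluorescence near control levels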;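 note: agonist BAM8-22 given at a near maximal EC90 to ECmax level; peak minus minimum fluorescence divided by baseline after agonist addition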
HEK293 Ca flux: MrgX1 antagonist counter-screen hit in parental HEK293 cells; Fluo-4 calcium fluorescence, FDSS; 4,000 compounds, 2% hits; fluorescence ratio F(max-min)/F0 at 10 µM; shares compounds with MrgX1 antagonist;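 active = duplicate-averaged calcium fluorescence ratio at least three times the standard deviation of buffer wells, a nonspecific response in parental cells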
HEK293 Ca counter: MrgX1 allosteric activator counter-screen hit in parental HEK293 cells. shares compounds with MrgX1 antagonist. parental HEK293 calcium flux, Fluo-4 fluorescence ratio; active compounds read high. fluorescence ratio F(max-min)/F0 at 10 µM. 4,000 compounds, 0.4% hits;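 active = calcium fluorescence ratio, averaged over duplicates, at least 3 SD of the buffer-well ratio, meaning a nonspecific response in receptor-free cells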;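 note: untransfected parental HEK293 lacking MrgX1 used as counterscreen for MrgX1 allosteric activators; fluorescence change taken during the second addition on a kinetic imager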
HEK293 Ca cntr2: activity in parental HEK293 cells lacking MrgX1 receptor; shares compounds with MrgX1 antagonist; Fluo-4 calcium fluorescence (FDSS); active compounds read high; fluorescence ratio F(max-min)/F0 at 10 µM; 4,000 compounds, 8.7% hits; AID 624115;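 active = calcium fluorescence ratio at least three times the spread of buffer wells, meaning a non-specific response in parental cells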
The depositor's hits bear a star; i = inactive; nt = no result given. The list is not random: actives were taken first. Their share in the collection is about 3.5%.

SMILES	MrgX1 PAM	RGS4 inh	MrgX1 ag	RGS4 act	MrgX1 antagonist	MrgX1 antag conf	HEK293 Ca flux	HEK293 Ca counter	HEK293 Ca cntr2
CCOC(=O)N1CCC(NC(=O)C2CCN(S(=O)(=O)N3CCC(C)CC3)CC2)CC1	i	nt	i	nt	i	nt	nt	nt	nt
Cn1c(C(=O)c2ccccc2[N+](=O)[O-])nc2ccccc21	i	i	i	i	i	nt	nt	nt	nt
COC(=O)c1cc(NC(=O)Nc2cccc(Cl)c2)ccc1Cl	i	i	i	i	-4.67*	82.3%*	i	i	i
CSC1=NCCN1C(=O)c1ccc(Br)o1	i	i	i	i	-5.37*	i	i	i	i
Cc1ccc(Cl)cc1NC(=O)CC1NCCNC1=O (stereo not drawn)	i	i	i	i	i	nt	nt	nt	nt
COc1ccc(NC(=O)CSc2nc(=O)n(CCN(C)C)c3c2CCCC3)cc1OC	i	i	i	i	-5.62*	i	i	i	i
O=C(CSC(=S)N1CCOCC1)Nc1ncc2c(n1)CC(c1ccco1)CC2=O (stereo not drawn)	i	i	i	i	i	nt	nt	nt	nt
Cc1ccc2[nH]c(-c3cccc(F)c3)cc(=O)c2c1	i	i	i	i	-4.57*	i	i	i	i
Cn1cc(S(=O)(=O)CC(=O)Nc2ccc(Br)cc2)c2ccccc21	i	i	i	i	-6.08*	i	i	i	i
O=C(c1ccc(NC(=O)C(c2ccccc2)c2ccccc2)cc1)c1ccc(C(=O)O)c(C(=O)O)c1	i	i	i	i	i	nt	nt	nt	nt
COC(=O)C(NNc1ccccc1C)(NC(=O)c1ccc(F)cc1)C(F)(F)F (stereo not drawn)	i	i	i	i	i	nt	nt	nt	nt
Cc1sc2ncnc(N3CCC(C(=O)Nc4ccc(C#N)cc4)CC3)c2c1C	i	i	i	i	-5.33*	i	i	i	i
CCSc1nsc(NC(=O)Nc2cccc(F)c2)n1	i	i	i	i	-7.37*	78.0%*	i	i	i
Cc1sc(NC(=O)CSC2=NCCS2)nc1-c1ccccc1	i	i	i	i	i	nt	nt	nt	nt
CCOC(=O)c1sc(NC(=O)CSc2nc(C)cc(C)c2C#N)c(C#N)c1C	i	i	i	i	-7.3*	i	i	i	i
COCCCN1C(=O)c2[nH]nc(-c3ccccc3O)c2C1c1ccc(Cl)cc1 (stereo not drawn)	i	i	i	i	-4.81*	i	i	i	i
Cc1ccc(N(CC(=O)Nc2cccc(Cl)c2C)S(C)(=O)=O)cc1	i	i	i	i	i	nt	nt	nt	nt
COC(=O)c1cccc(S(=O)(=O)N2CCOCC2)c1	i	i	i	i	i	nt	nt	nt	nt
Oc1ccccc1NCC(O)Cn1ccc2ccccc21 (stereo not drawn)	i	i	i	i	-5.3*	i	i	i	i
Cn1c(SCC(=O)c2c(N)n(C)c(=O)n(C)c2=O)nnc1-c1ccccc1F	i	i	i	i	-5.25*	i	i	i	i
COc1ccc(C(=O)Nn2c(SCc3ccc([N+](=O)[O-])cc3)nc3ccccc3c2=O)cc1	i	i	i	i	i	nt	nt	nt	nt
COc1ccc(-c2nc(N3CCCC3)[nH]c(=O)c2C#N)cc1	i	i	i	i	i	nt	nt	nt	nt
COc1ccc(N(CC(=O)Nc2cc(OC)ccc2OC)S(C)(=O)=O)cc1	i	i	i	i	i	nt	nt	nt	nt
COc1ccccc1C(=O)Nc1ccc2c(c1)nc(CCNC(=O)c1ccco1)n2C	i	i	i	i	i	nt	nt	nt	nt
CCCC(O)(CCN1CCCCC1)c1ccc(OCC)cc1 (stereo not drawn)	i	i	i	i	i	nt	nt	nt	nt
SMILES	MrgX1 PAM	RGS4 inh	MrgX1 ag	RGS4 act	MrgX1 antagonist	MrgX1 antag conf	HEK293 Ca flux	HEK293 Ca counter	HEK293 Ca cntr2
COc1ccc(NC(=O)c2nnn(Cc3ccc(SC)cc3)c2N)c(OC)c1	i	i	i	i	-4.68*	i	i	i	i
CC(C)(CNC(=O)c1ccc(NS(=O)(=O)c2ccc(Br)cc2)cc1)N1CCOCC1	i	i	i	i	-6.5*	51.2%*	i	i	i
COc1ccccc1N1CCN(C(=O)CSc2nc3ccccc3nc2N2CCCCC2)CC1	i	i	i	i	i	nt	nt	nt	nt
CCc1c(C)c2c(C)nn(-c3ccccc3)c2[nH]c1=O	i	i	i	i	-4.56*	85.1%*	i	i	i
COc1cc(/C=C2\C(=O)NN(c3ccccc3)C2=O)cc([N+](=O)[O-])c1O	i	i	i	i	i	nt	nt	nt	nt
CCOC(=O)C1(Cc2ccccc2)CCCN(CCO)C1 (stereo not drawn)	i	i	i	i	-5*	i	i	i	i
CCN(CC)CCn1c2c(c(SCC(=O)Nc3ccc(F)c(F)c3)nc1=O)CCC2	i	i	i	i	-9.54*	i	i	i	i
Cn1c(-c2c(N)n(-c3ccccc3)c3nc4ccccc4nc23)nc2ccccc21	i	i	i	i	i	nt	nt	nt	nt
C[C@@]12C(=O)Nc3cc(F)ccc3C(=O)N1[C@H]1c3ccccc3OC[C@@H]1[C@@H]2c1ccccc1	i	nt	i	nt	-6.24*	82.4%*	i	i	i
O=c1cc(-c2ccccc2)nc2c(-c3ccccc3)c(C(F)(F)F)[nH]n12	i	i	i	i	i	nt	nt	nt	nt
CN(C(=O)c1ccc(OC2CCN(CCc3ccccc3)CC2)cc1)C1CCOCC1	i	i	i	i	i	nt	nt	nt	nt
COC(=O)c1cc2nc(-c3ccccc3)cc(C)n2n1	i	i	i	i	i	nt	nt	nt	nt
CCN1CCc2nc(NC(=O)C(c3ccccc3)c3ccccc3)sc2C1	i	i	i	i	-5.76*	i	i	i	i
C/C(=N/OCO/N=C(\C)c1ccc(F)cc1F)c1ccc(F)cc1F	i	i	i	i	i	nt	nt	nt	nt
CCOC(=O)N1CCN(C(=O)CN(Cc2ccc(Cl)cc2)S(C)(=O)=O)CC1	i	i	i	i	-6.23*	i	i	i	i

Compound activity: PubChem, Johns Hopkins Ion Channel Center
